A short description of the series: Toxicity liver stage against HepG2, at 10uM. Type of series: cell-based. On the set-up: test concentration 10 uM, cell line HepG2-A16-CD81EGFP. As to conditions: human, HepG2-A16-CD81EGFP cells; read-out: INHIBITION
The method, boiled down: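 Uninfected HepG2-A16-CD81EGFP cells, 3 × 10^3 per well, 1536-well, plated on prespotted compound at 10 μM final, parasite-free screening media added to match infected plates; puromycin 10 μM positive, DMSO 0.5% negative; run in parallel with 48 h PbLuc assay at 37 °C, 5% CO2; viability by CellTiter-Glo luminescence, normalized to controls.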
With `Cc1ccnc(NC(=O)CCNC(=O)c2ccccc2Cl)c1`, the cytotoxicity at 10 µM is -2.66%.
As to `CN(C)Cc1cc(CC2(NCc3ccc(C#N)cc3)COC2)no1`, the cytotoxicity at 10 µM was -5.96%.
Then `COc1coc(C(=O)Nc2nc(-c3ccccn3)cs2)cc1=O`, with 7.31%; and `Cc1cccc(CS(=O)(=O)NCc2nn(C)c3c2COCC3)c1`, with -3.02%; and `COC(CNC(=O)c1cn(C)nn1)c1ccccc1C` (stereo not given), with -14.5%.
`CN(Cc1cccnc1)[C@@H]1CN(Cc2ccccn2)[C@@H]2CCCO[C@H]12`: the cytotoxicity at 10 µM was -0.0545%.
As to `COc1ccc(C(C)NC(=O)c2nn(C)c(C)c2Br)cc1` (stereo not given), the cytotoxicity at 10 µM was determined as 9.18%.
To `Clc1ccc2[nH]c3c(c2c1)CCCC3c1nn[nH]n1` (stereo not given) belongs -4.13%.
Then `CC(C)(C)C(=O)NCCc1cc(N2CCOCC2)nc(NC2CC2)n1`, with 6.68%.
Regarding `CC(C)(C)Nc1c(C2CCN(C(=O)C(C)(C)C)CC2)nc2ccccn12`, the cytotoxicity at 10 µM is 6.53%.
To `Cc1cnc(CC2COCCN(C(=O)CN3CCCCC3)C2)cn1` (stereo not given) belongs -3.22%; to `Cc1cc(-c2cnc(C(C)C)nc2CN(C)C(=O)c2ccccn2)on1`, 2.47%.
As for `COCCC(=O)N1CCCC(c2noc3nc(C)cc(C(F)(F)F)c23)C1` (stereo not given), the cytotoxicity at 10 µM was -19.9%.
To `CCc1c(C)nc(C2CCCN2C(=O)c2cc(C)no2)nc1O` (stereo not given) belongs -5.75%; to `Cc1ccc(S(=O)(=O)N2CCN(CCCO)CC2)s1`, -9.12%; to `Cc1noc(CN(Cc2ccco2)Cc2cccc3c2OCO3)n1`, -2.51%.
To `CS(=O)(=O)NC1CCN(Cc2coc(-c3ccccc3)n2)CC1` belongs -43.3%; to `CC(NCc1nnc2n1CCCC2)c1nc(C(C)(C)C)no1` (stereo not given), -39.2%; to `CSC1(CNC(=O)NCc2sccc2C)CCOCC1`, -49.6%.
To `COC(=O)c1ccc(N2CCN(C(=O)C3CCC3)C(C)C2)cc1` (stereo not given) belongs -4.18%; to `COc1cc(C(=O)O)ccc1OCC(=O)NC(C)c1ccc(F)cc1` (stereo not given), -1.4%; to `Cc1cc(CN(Cc2ccccc2)CC(O)c2cccs2)on1` (stereo not given), 5.29%.
For the compound `CC(Oc1ccccc1C(F)(F)F)C(=O)NCCCC(N)=O` (stereo not given), the cytotoxicity at 10 µM is -1.73%.
Then `Cc1cc(C)n(CCC(=O)N2CCCC(n3nc(C)nc3C)C2)n1` (stereo not given), with -5.61%; and `CCOc1cc(CNC(=O)NCc2nc(C)c(C)s2)ccn1`, with -2.49%.
To `O=S1(=O)CCC(n2cc(CNCC3(c4ccccc4)CC3)cn2)C1` (stereo not given) belongs 16.5%; to `COc1cc(F)c(S(=O)(=O)NCc2ccnc(N(C)C)n2)cc1OC`, -147%.
To `CC(NC(=O)Nc1nncs1)C(=O)NC1CCCC1` (stereo not given) belongs -5.36%; to `Cc1nc(CNC(=O)NC2CCN(c3ncccc3Cl)C2)oc1C` (stereo not given), 2.93%.
For the compound `O=C(O)CC1CN(S(=O)(=O)c2cccc(F)c2)c2ccccc21` (stereo not given), the cytotoxicity at 10 µM is -4.17%.
To `CNC(=O)C(C)S(=O)(=O)Cc1csc(-c2cccs2)n1` (stereo not given) belongs -11.9%; to `CNC(=O)C1CCCN(C(=O)NCCC2Cc3ccccc3C2)C1` (stereo not given), 15.4%.
Then `O=C(NCC1CCC2(CC1)OCCO2)c1cccc(-n2cccn2)c1`, with 0.477%; and `O=C(COc1ccccc1C(F)(F)F)NCCNC(=O)c1ccccc1`, with -9.53%; and `CC(C)N(CC1CCCN(CC(N)=O)C1)C(=O)OC(C)(C)C` (stereo not given), with -5.66%.
To `Cc1nc(CNC(=O)c2oc3ccccc3c2CN(C)C)oc1C` belongs 9.46%; to `CCc1noc(C(C)N2CCC(NC(=O)c3ccc(C)s3)CC2)n1` (stereo not given), -9.9%.
Regarding `CCN(C(=O)COC)C(c1cccnc1)c1cc(C)cc(C)c1` (stereo not given), the cytotoxicity at 10 µM is -20.9%.
To `Cc1cc(F)ccc1CNCCn1cccn1` belongs -10.2%; to `O=C(c1ccnn1-c1ccc2ccccn12)N1CCCC1`, -102%.
Regarding `Cn1nc(C#N)c2c1CN(C(=O)c1nc[nH]n1)CCC2`, the cytotoxicity at 10 µM was -100%.
As for `COc1cc(N2CCC3(C2)CN(c2cccnc2)C(=O)CN3C)ncn1` (stereo not given), the cytotoxicity at 10 µM was -107%.
Then `CC(C)n1cnc(-c2nc(C(=O)NC3CC3)c3ccccn23)c1`, with -102%; and `CS(=O)(=O)NCc1noc2c1CN(C(=O)C1CC1)CC2`, with -107%; and `CCOCC1CC2(CCN(Cc3ccccn3)CC2)CO1` (stereo not given), with -0.671%.
To `N#CC1(c2ccccc2)CCN(C(=O)CN2C(=O)CCNC2=O)CC1` belongs 0.172%; to `CCn1cc(-c2c(C)c(C3CCOC(C)(C)C3)nc(N)c2C#N)cn1` (stereo not given), -10.3%.
Regarding `CC[S+]([O-])CCc1nc(CC(C)C)nn1-c1ccc2c(c1)OCCO2` (stereo not given), the cytotoxicity at 10 µM came to 4.24%.
For `COCCc1ncc(CN2C[C@H](C3CC3)[C@@H](N)C2)cn1`, the cytotoxicity at 10 µM was -42%.
Regarding `CN1C(=O)C(c2ccccc2)CC12CCN(CCN)CC2` (stereo not given), the cytotoxicity at 10 µM amounted to 8.67%.
As for `CCCc1nc(CN(CC)C(=O)c2ccc3[nH]cnc3c2)no1`, the cytotoxicity at 10 µM worked out at 3.98%.
Then `C=C(C)COc1cccc(CNC(CC(C)C)c2ncnn2C)c1` (stereo not given), with 1.16%; and `CCC(C)N(Cc1cnc(NC(C)C)nc1)Cc1ccsc1` (stereo not given), with 3.84%.
Turning to `CCC[C@H]1CN(S(C)(=O)=O)C[C@@H]1NC(=O)Cc1ccc(F)cc1C`, the cytotoxicity at 10 µM is -7.13%.
In the case of `CC(=O)NCCC(=O)N(C/C=C/c1ccccc1)CCO`, the cytotoxicity at 10 µM amounted to 4.1%.
Turning to `O=C(CCNCc1cc(O)c2cc(F)ccc2n1)N1CCCC1`, the cytotoxicity at 10 µM is -49.3%.
Then `CCc1ncc2c(n1)CN(C(=O)CNC(=O)c1ccccc1)C2`, with 2.41%; and `CNC(=O)[C@@H]1C[C@H](n2cc(-c3ccc(Cl)cc3)nn2)CN1`, with 5.89%; and `CC(O)c1cn(CC2CCN(C(=O)c3cscn3)CC2)nn1` (stereo not given), with 1.83%.
To `Cc1nn(C)cc1-c1ccnc(N(C)Cc2ccc(F)cc2)n1` belongs -3.85%; to `COCCNc1cc(-c2ccccc2C(=O)O)c2cc[nH]c2n1`, 2.13%; to `CNc1ccnc(N2C[C@@H](C)[C@](O)(C3CCC3)C2)n1`, -10.1%.
With `CN(C)c1ncnc2c1CCN(S(=O)(=O)c1ccccc1C(F)(F)F)C2`, the cytotoxicity at 10 µM was 21.3%.
Then `Cc1nc(-c2cccc(N3CCC(N4CCCC4)CC3)c2)cs1`, with -17.2%; and `COc1ccc([C@@H]2CN(Cc3cccnc3N)C[C@H]2N(C)C)cc1`, with 1.54%.
To `OC1(CN2CCCCC2)CCN(Cc2c[nH]c(CC3CCCC3)n2)C1` (stereo not given) belongs -13%.
To `CCCc1nnc(N2CCN(c3cccc(C)c3C)CC2)o1` belongs 9.59%.
For the compound `Cc1c(C2CCOC(C)(C)C2)nc(N)c(C#N)c1-c1ccc(O)cc1` (stereo not given), the cytotoxicity at 10 µM worked out at 22.8%.
With `O=C1CC(C(=O)O)C2(CCN(C(=O)NCc3ccc(Cl)cc3)CC2)N1` (stereo not given), the cytotoxicity at 10 µM was 7.66%.
Regarding `Cc1ncnc(NCc2cc3n(n2)CCCN(S(C)(=O)=O)C3)c1C`, the cytotoxicity at 10 µM was -8.42%.
Take `CC(=O)Nc1ccc(CNC2CC(=O)N(Cc3cccc(F)c3)C2)cc1` (stereo not given): the cytotoxicity at 10 µM was -6.98%.
Then `CCOCCn1nc(C)cc1C(=O)N1CC[C@](C)(O)[C@H](C)C1`, with -6.34%.
Then `Cc1nc(N)cc(C2CN(C(=O)c3ccn(C)n3)CCO2)n1` (stereo not given), with 0.0241%; and `C=Cn1ncc(CN2C[C@@H]3CCCN3C[C@H]2CCSC)c1C`, with -4.12%.
For the compound `CCC(=O)N1CCN(C(=O)NCCOc2ccc3c(c2)CCC3)CC1`, the cytotoxicity at 10 µM was -7.57%.
To `CCN(CC1CCOC1)C(=O)c1cccnc1N1CCOCC1` (stereo not given) belongs -10.8%.
To `CC(NC(=O)NCCCn1ccnc1)c1ccc2c(c1)OCCCO2` (stereo not given) belongs -15.1%; to `CC(NC(=O)NCCCN1CCCCCC1)c1nncn1C` (stereo not given), -7.1%.
To `CS(=O)(=O)N1CCC(C(=O)NCCNc2ncccn2)CC1` belongs -8.11%; to `CCNc1cc2c(nn1)CCN(C(=O)c1ccc3cc[nH]c3c1)C2`, -6.95%.
In the case of `Cc1nn(C)c(N2CCOCC2)c1CNCc1nccs1`, the cytotoxicity at 10 µM was -6.33%.
With `O=C(N1CCC(Nc2cccnn2)CC1)C1(c2ccc(F)cc2)CC1`, the cytotoxicity at 10 µM was -12.8%.
Take `CCn1c(C)cc(C(=O)N2CCCC(c3nc(C)no3)C2)c1C` (stereo not given): the cytotoxicity at 10 µM was -3.39%.
Then `Cc1ccc(CN(CCCN2CCOCC2)Cc2cnn(C)c2)o1`, with -1.06%; and `O=C(C1CCOCC1)N1CCO[C@H]2[C@H](Oc3ccccn3)CC[C@@H]21`, with -99.6%.
Take `CN(C)CCN1CCOCC2(CCCN(C(=O)c3ccoc3)C2)C1` (stereo not given): the cytotoxicity at 10 µM stood at 4.87%.
Turning to `CCC1=N[C@@]2(CC[C@@H]3CN(CC4CC4)C[C@@H]32)C(=O)N1CC1CC1`, the cytotoxicity at 10 µM came out at 5.39%.
For `O=C(C1=CCCC1)N1CCO[C@H]2[C@@H](Oc3ccccn3)CC[C@@H]21`, the cytotoxicity at 10 µM stood at 0.179%.
Consider `Cc1cccc(CN2CC3(CCN(C(=O)N(C)C)CC3)OCC2=O)n1`, for which the cytotoxicity at 10 µM was -3.88%.
Then `CCc1ncnc2c1CCN(CC(=O)N(C)C)CC2`, with -106%; and `Cc1cccc(CN2CCC3(CC2)CN(c2cccnc2)C(=O)CO3)n1`, with -96.1%; and `Cc1noc(C)c1CN1CCO[C@H]2CNC[C@H]21`, with 5.4%.
Then `O=C(NCc1cccs1)[C@@H]1CC[C@@H]2[C@@H](CCN2CC2CCC2)O1`, with -10.2%; and `Cc1noc([C@@H]2C[C@H]3OCC[C@H]3N(S(=O)(=O)c3cccnc3)C2)n1`, with -12.5%; and `O=C(Nc1ccccc1)[C@H]1C[C@H]2CN(S(=O)(=O)C3CC3)C[C@@H]1O2`, with 4.44%.

These data come from ChEMBL document CHEMBL4513216, “Probing the Open Global Health Chemical Diversity Library for Multistage-Active Starting Points for Next-Generation Antimalarials” (ACS Infect Dis, 2020).
